Measured values as given in ChEMBL document CHEMBL1138479, “Synthesis and antiplasmodial activity of aminoalkylamino-substituted neocryptolepine derivatives” (J Med Chem, 2009).
Active and inactive are the calls of the source. The rule behind the calls is not given here.

Legend:
Plasmodium falciparum = assay: Antiplasmodial activity against chloroquine-sensitive Plasmodium falciparum Ghana in human erythrocytes after 72 hrs by Malstat assay; assay type: functional, organism-based
In short: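 P. falciparum Ghana strain grown in human erythrocytes in RPMI-1640 at 37 °C under 3% O2, 4% CO2, 93% N2. Exposure to compounds lasted 72 h. Multiplication was read by Malstat with absorbance at 655 nm, and % growth inhibition was taken against negative blanks.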

[1] = Cytotoxicity against human MRC5 SV2 cells after 72 hrs by resazurin-based fluorometric assay; assay type: cell-based; settings: MRC5, 72 h
In short: (§1)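 MRC-5 SV2 fibroblasts were kept in MEM with 20 mM L-glutamine and 5% FCS at 37 °C, 5% CO2. Cells were seeded at 10⁴/well onto prediluted compounds and incubated 72 h. Viability was read fluorimetrically after resazurin addition.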

[2] = Selectivity index, ratio of IC50 for human MRC5 SV2 cells to IC50 for chloroquine-sensitive Plasmodium falciparum Ghana; assay type: toxicity, cell-based; settings: read-out: Ratio IC50
Nucleic Acid = assay: Binding affinity to DNA assessed as intercalation after 24 hrs by DNA-methyl green assay; assay type: nucleic-acid assay
In short: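 DNA-methyl green reagent (20 mg in 100 mL 0.05 M Tris HCl pH 7.5 with 7.5 mM MgSO4, stirred 24 h at 37 °C) was added to dried compound. A620 was read at 0 and after 24 h at 25 °C. […] Cryptolepine was the positive control.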

[3] = target: T1, Histidine-rich protein PFHRP-II (Plasmodium falciparum, UniProt P05227); assay: (§2) Inhibition of beta-hematin formation at 5 milliequivalent after 18 hrs by microtiter plate assay; assay type: functional
T1 sequence (P05227 whole entry): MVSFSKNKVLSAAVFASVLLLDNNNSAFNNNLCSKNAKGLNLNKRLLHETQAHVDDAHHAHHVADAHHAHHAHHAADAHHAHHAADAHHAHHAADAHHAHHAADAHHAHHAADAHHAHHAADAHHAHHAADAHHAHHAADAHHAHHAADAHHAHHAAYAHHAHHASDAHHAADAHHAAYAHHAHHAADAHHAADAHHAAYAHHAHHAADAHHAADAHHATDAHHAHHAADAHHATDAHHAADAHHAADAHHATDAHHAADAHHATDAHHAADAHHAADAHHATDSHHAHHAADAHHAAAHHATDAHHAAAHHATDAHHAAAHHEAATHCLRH

[4] = target: T1, Histidine-rich protein PFHRP-II; assay: Inhibition of beta-hematin formation after 18 hrs by microtiter plate assay; assay type: functional
Plasmodium berghei [5] = assay: Antiplasmodial activity as reduced parasitaemia against chloroquine-sensitive Plasmodium berghei ANKA infected Swiss mice (Mus musculus) at 50 mg/kg intraperitoneal dose 4-6 hrs post infection on day 4; assay type: functional
In short: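 Swiss mice were infected ip with 4 × 10⁸ P. berghei ANKA-infected erythrocytes. Treatment was ip at 50 mg/kg daily for five consecutive days. Parasitaemia was scored on Giemsa-stained blood smears on days 4 and 7.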

MRC5 = assay: Cytotoxicity against human MRC5 cells; assay type: cell-based; in short: as §1
[6] = target: T2, Histidine-rich protein PFHRP-II (Plasmodium falciparum) (UniProt P05227); assay: as §2; assay type: functional
T2 sequence (whole entry): T1 sequence (P05227 whole entry)

[7] = Toxicity in Swiss mice (Mus musculus) infected with chloroquine-sensitive Plasmodium berghei ANKA assessed as mortality at 50 mg/kg, intraperitoneally administered 4 to 6 hrs after infection for 5 consecutive days measured within 7 days of postinfection; assay type: organism-based; parameters: dose 50 mg/kg, route intraperitoneal; settings: in vivo, ip, read-out: Activity
In short: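 Swiss mice were infected intraperitoneally with 4 × 10⁸ erythrocytes carrying chloroquine-sensitive P. berghei ANKA. They were dosed intraperitoneally at 50 mg/kg daily for five consecutive days. Parasitaemia was read on Giemsa-stained blood smears on days 4 and 7.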

Plasmodium berghei [8] = assay: Antiplasmodial activity as reduced parasitaemia against chloroquine-sensitive Plasmodium berghei ANKA infected Swiss mice (Mus musculus) at 20 mg/kg intraperitoneal dose 4-6 hrs post infection on day 4; assay type: functional, organism-based; parameters: dose 20 mg/kg
In short: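 Mice infected ip with P. berghei ANKA-infected erythrocytes (4 × 10⁸) received the compound intraperitoneally. Parasitaemia was counted on Giemsa-stained blood smears on days 4 and 7.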

SMILES | IC50 (Plasmodium falciparum) [µM] | IC50 [1] [µM] | selectivity ratio [2] | IC50 (Nucleic Acid) [µM] | IC50 [3] | IC50 [4] [milliequivalent] | Activity (Plasmodium berghei [5]) | IC50 (MRC5) [µM] | inhibition [6] [%] | mortality at 7 days [7] [%] | Activity (Plasmodium berghei [8])
Cn1c2nc3ccccc3c-2cc2ccc(Cl)cc21 | 41.1 | 21 | 0.5 |  |  |  |  |  |  |  | 
Cn1c2nc3ccccc3c-2c(N2CCC(N3CCCCC3)CC2)c2cc(Cl)ccc21 | 2.46 | 4.4 | 2 | 180 | Not Active |  |  |  |  |  | 
Clc1ccc2nc3[nH]c4ccccc4c3c(NCCN3CCOCC3)c2c1 | 33 | > 64 | > 2 | > 1000 | Not Active |  |  |  |  |  | 
CN1CCN(c2c3cc(Cl)ccc3nc3[nH]c4ccccc4c23)CC1 | 2.46 | 3 | 1 | > 1000 |  | 2.09 |  |  |  |  | 
Cn1c2nc3ccccc3c-2c(N2CCN(CCO)CC2)c2cc(Cl)ccc21 | 2.28 | 0.82 | 0.4 | 376 | Not Active |  |  |  |  |  | 
Cn1c2nc3ccc(Cl)cc3c-2cc2ccccc21 | 29 | > 64 | > 2 | > 1000 |  | 1.23 |  |  |  |  | 
Cn1c2nc3ccccc3c-2c(Cl)c2c(Cl)cccc21 | 39 | 34 | 0.9 | > 1000 | Not Active |  |  |  |  |  | 
CCN(CC)CCCC(C)Nc1c2cc(Cl)ccc2nc2[nH]c3ccccc3c12 (stereo not drawn) | 0.12 | > 64 | > 533 | > 1000 |  | 2.3 | inactive |  |  |  | 
Clc1cccc2nc3[nH]c4ccccc4c3c(Cl)c12 | > 64 | > 64 |  | > 1000 | Not Active |  |  |  |  |  | 
Clc1ccc2nc3[nH]c4ccccc4c3c(Cl)c2c1 | > 64 | > 64 |  | > 1000 | Not Active |  |  |  |  |  | 
OCCN1CCN(c2c3cc(Cl)ccc3nc3[nH]c4ccccc4c23)CC1 | 2.34 | 2 | 0.9 | > 1000 |  | 2 |  |  |  |  | 
Cn1c2nc3ccccc3c-2cc2cc(Br)ccc21 |  | > 32 | > 5 | > 400 |  | 1.77 |  | > 32 |  |  | 
CCN(CC)CCCC(C)Nc1ccc2c3cc4ccccc4n(C)c-3nc2c1 (stereo not drawn) | 0.01 | 18 | 1800 | 219 |  | 4.4 |  |  |  |  | 
CCN(CC)CCCC(C)Nc1ccc2cc3c4ccccc4nc-3n(C)c2c1 (stereo not drawn) | 0.015 | 16 | 1070 |  |  |  |  |  |  |  | 
CCN(CC)CCCC(C)Nc1c2c3ccccc3nc-2n(C)c2cccc(Cl)c12 (stereo not drawn) | 0.35 | 21 | 60 | > 1000 |  |  |  |  | < 20 |  | 
CCN(CC)CCCC(C)Nc1c2c(Cl)cccc2nc2[nH]c3ccccc3c12 (stereo not drawn) | 1.2 | 20 | 17 | > 1000 |  | 3.05 |  |  |  |  | 
CCN(CC)CCCC(C)Nc1c2ccc(Cl)cc2nc2[nH]c3ccccc3c12 (stereo not drawn) | 0.14 | 15 | 107 | > 1000 |  | 4.43 |  |  |  |  | 
CN1CCN(c2c3c4ccccc4nc-3n(C)c3ccc(Cl)cc23)CC1 | 2.1 | 1 | 0.5 | 358 | Not Active |  |  |  |  |  | 
Cn1c2nc3cc(Cl)ccc3c-2cc2ccccc21 | > 64 | > 64 |  | > 1000 |  | 1.55 |  |  |  |  | 

SMILES | IC50 (Plasmodium falciparum) [µM] | IC50 [1] [µM] | selectivity ratio [2] | IC50 (Nucleic Acid) [µM] | IC50 [3] | IC50 [4] [milliequivalent] | Activity (Plasmodium berghei [5]) | IC50 (MRC5) [µM] | inhibition [6] [%] | mortality at 7 days [7] [%] | Activity (Plasmodium berghei [8])
Cn1c2nc3ccccc3c-2cc2cc(Cl)ccc21 | 52 | > 64 | > 1 | > 1000 |  | 1.31 |  |  |  |  | 
Cn1c2nc3ccccc3c-2c(Cl)c2ccc(Cl)cc21 | > 64 | 27 | < 0.4 |  |  | 1.14 |  |  |  |  | 
CN(C)CCNc1c2c3ccccc3nc-2n(C)c2ccc(Cl)cc12 | < 0.25 | < 0.25 |  | 164 | Not Active |  |  |  |  |  | 
Clc1ccc2c(Cl)c3c(nc2c1)[nH]c1ccccc13 | > 64 | > 64 |  | > 1000 | Not Active |  |  |  |  |  | 
Cn1c2nc3ccccc3c-2c(NCCN2CCOCC2)c2cc(Cl)ccc21 | 0.69 | 0.37 | 0.5 | 118 | Not Active |  |  |  |  |  | 
Clc1ccc2nc3[nH]c4ccccc4c3c(NCCN3CCCC3)c2c1 | 3 | > 64 | > 21 | > 1000 |  | 5.4 |  |  |  |  | 
CCN(CC)CCCC(C)Nc1c2c3ccccc3nc-2n(C)c2ccccc12 (stereo not drawn) | 0.62 | 20 | 32 | 312 |  | 4.11 |  |  |  |  | 
Clc1ccc2nc3[nH]c4ccccc4c3c(N3CCC(N4CCCCC4)CC3)c2c1 | < 0.25 | 2 | > 8 | > 1000 |  | 2.2 |  |  |  |  | 
CCN(CC)CCCC(C)Nc1c2c3ccccc3nc-2n(C)c2ccc(Cl)cc12 (stereo not drawn) | 0.043 | 29 | 674 | > 1000 |  |  | 100% |  | < 20 | 50 | inactive
Cn1c2nc3ccccc3c-2c(Cl)c2ccccc21 [11-CHLORONEOCRYPTOLEPINE] | > 64 | 5 | < 0.08 |  |  |  |  |  |  |  | 
CCN1CCCC1CNc1c2cc(Cl)ccc2nc2[nH]c3ccccc3c12 (stereo not drawn) | 0.38 | 15 | 39 | > 1000 |  | 1.53 |  |  |  |  | 
CCN(CC)CCCC(C)Nc1ccc2c(c1)cc1c3ccccc3nc-1n2C (stereo not drawn) | 0.03 | 7.2 | 240 | 128 |  | 1.45 |  |  |  |  | 
CN(C)CCNc1c2cc(Cl)ccc2nc2[nH]c3ccccc3c12 | 0.4 | > 64 | > 160 | > 1000 |  | 3.68 |  |  |  |  | 
CCN1CCCC1CNc1c2c3ccccc3nc-2n(C)c2ccc(Cl)cc12 (stereo not drawn) | < 0.25 | 0.4 | > 2 | 645 | Not Active |  |  |  |  |  | 
Cn1c2nc3ccccc3c-2c(NCCN2CCCC2)c2cc(Cl)ccc21 | < 0.25 | < 0.25 |  | 186 | Not Active |  |  |  |  |  | 
CCN(CC)CCCC(C)Nc1c2c3ccccc3nc-2n(C)c2cc(Cl)ccc12 (stereo not drawn) | 0.13 | 14 | 108 | 248 |  | 5.25 |  |  |  |  | 
Cn1c2nc3ccccc3c-2cc2ccccc21 [NEOCRYPTOLEPINE] |  | 11 | 0.4 |  |  | 5.97 |  |  |  |  | 
CCN(CC)CCCC(C)Nc1ccc2nc3n(C)c4ccccc4cc-3c2c1 (stereo not drawn) | 0.14 | 16 | 114 | 446 |  |  |  |  | < 20 |  | 
Cn1c2nc3ccccc3c-2c(Cl)c2cc(Cl)ccc21 | > 64 | > 64 |  | > 1000 | Not Active |  |  |  |  |  | 
